Values after ≈ are worked out from the molar mass of the structure shown.
Key:
Assay type in all cases: functional
Staphylococcus aureus [1] = experiment: Antimicrobial activity against Staphylococcus aureus OXFORD after 24 hrs by broth microdilution method
Method in brief: (§1)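 Broth microdilution following NCCLS M7-A4, using ATCC strains and clinical isolates from a provincial hospital.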

Staphylococcus aureus [2] = experiment: Antimicrobial activity against Staphylococcus aureus WCUH29 after 24 hrs by broth microdilution method; details: WCUH29, 24 h
Method in brief: (§2)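 Broth microdilution following NCCLS M7-A4; ATCC strains and clinical isolates from a provincial hospital.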

Enterococcus faecalis = experiment: Antimicrobial activity against Enterococcus faecalis Isolate 1 after 24 hrs by broth microdilution method; details: Isolate 1, 24 h; method in brief: as §2
Enterococcus faecium = experiment: Antimicrobial activity against Enterococcus faecium X7501 after 24 hrs by broth microdilution method; details: X7501, 24 h; method in brief: as §2
Haemophilus influenzae [3] = experiment: Antimicrobial activity against Haemophilus influenzae Q1 after 24 hrs by broth microdilution method; details: Q1, 24 h; method in brief: as §2
Haemophilus influenzae [4] = experiment: Antimicrobial activity against Haemophilus influenzae H128 after 24 hrs by broth microdilution method; details: H128, 24 h; method in brief: as §2
Haemophilus influenzae [5] = experiment: Antimicrobial activity against AcrA-deficient Haemophilus influenzae H128 after 24 hrs by broth microdilution method; details: H128, 24 h; method in brief: as §2
Moraxella catarrhalis = experiment: Antimicrobial activity against Moraxella catarrhalis 1502 after 24 hrs by broth microdilution method; details: Moraxella catarrhalis, 1502, 24 h; method in brief: as §2
Streptococcus pneumoniae [6] = experiment: Antimicrobial activity against Streptococcus pneumoniae 1629 after 24 hrs by broth microdilution method; details: Streptococcus pneumoniae, 1629, 24 h; method in brief: as §2
Streptococcus pneumoniae [7] = experiment: Antimicrobial activity against Streptococcus pneumoniae N1387 after 24 hrs by broth microdilution method; details: N1387, 24 h; method in brief: as §2
Streptococcus pneumoniae [8] = experiment: Antimicrobial activity against Streptococcus pneumoniae ERY2 after 24 hrs by broth microdilution method; details: ERY2, 24 h; method in brief: as §2
Escherichia coli [9] = experiment: Antimicrobial activity against Escherichia coli isolate 3 after 24 hrs by broth microdilution method; details: isolate 3, 24 h; method in brief: as §2
Streptococcus pyogenes [10] = experiment: Antimicrobial activity against Streptococcus pyogenes 1307006P after 24 hrs by broth microdilution method; method in brief: as §2
Streptococcus pyogenes [11] = experiment: Antimicrobial activity against Streptococcus pyogenes 1308007P after 24 hrs by broth microdilution method; method in brief: as §2
Staphylococcus aureus [12] = experiment: Antimicrobial activity against Staphylococcus aureus ATCC 29213 after 24 hrs by broth microdilution method; details: ATCC 29213, 24 h; method in brief: as §2
Staphylococcus aureus [13] = experiment: Antimicrobial activity against Staphylococcus aureus isolate A53 after 24 hrs by broth microdilution method; details: isolate A53, 24 h; method in brief: as §1
Staphylococcus aureus [14] = experiment: Antimicrobial activity against Staphylococcus aureus isolate CARTER 37 after 24 hrs by broth microdilution method; details: isolate CARTER 37, 24 h; method in brief: as §1
Staphylococcus aureus [15] = experiment: Antimicrobial activity against Staphylococcus aureus isolate CL 939 after 24 hrs by broth microdilution method; details: isolate CL 939, 24 h; method in brief: as §1
Staphylococcus aureus [16] = experiment: Antimicrobial activity against Staphylococcus aureus isolate Ealing 23 after 24 hrs by broth microdilution method; details: isolate Ealing 23, 24 h; method in brief: as §1
Staphylococcus aureus [17] = experiment: Antimicrobial activity against Staphylococcus aureus isolate Ealing 32 after 24 hrs by broth microdilution method; details: isolate Ealing 32, 24 h; method in brief: as §2
Staphylococcus aureus [18] = experiment: Antimicrobial activity against Staphylococcus aureus isolate F89 after 24 hrs by broth microdilution method; details: isolate F89, 24 h; method in brief: as §2
Staphylococcus aureus [19] = experiment: Antimicrobial activity against Staphylococcus aureus isolate MILES HALL after 24 hrs by broth microdilution method; method in brief: as §1
Staphylococcus aureus [20] = experiment: Antimicrobial activity against Staphylococcus aureus isolate RN4220 pmz1 after 24 hrs by broth microdilution method; details: isolate RN4220 pmz1, 24 h; method in brief: as §1
Staphylococcus aureus [21] = experiment: Antimicrobial activity against Staphylococcus aureus isolate RUSSELL after 24 hrs by broth microdilution method; method in brief: as §1
Staphylococcus aureus [22] = experiment: Antimicrobial activity against Staphylococcus aureus isolate Smith ATCC 13709 after 24 hrs by broth microdilution method; details: isolate Smith ATCC 13709, 24 h; method in brief: as §1
Staphylococcus aureus [23] = experiment: Antimicrobial activity against Staphylococcus aureus isolate SWEETING after 24 hrs by broth microdilution method; method in brief: as §1
Staphylococcus aureus [24] = experiment: Antimicrobial activity against Staphylococcus aureus isolate CL 1033 after 24 hrs by broth microdilution method; details: isolate CL 1033, 24 h; method in brief: as §2
Staphylococcus aureus [25] = experiment: Antimicrobial activity against Staphylococcus aureus isolate CL 938 after 24 hrs by broth microdilution method; details: isolate CL 938, 24 h; method in brief: as §2
Staphylococcus aureus [26] = experiment: Antimicrobial activity against Staphylococcus aureus isolate MN 1255 after 24 hrs by broth microdilution method; details: isolate MN 1255, 24 h; method in brief: as §2
Staphylococcus aureus [27] = experiment: Antimicrobial activity against Staphylococcus aureus isolate NEQAS 4026 after 24 hrs by broth microdilution method; details: isolate NEQAS 4026, 24 h; method in brief: as §2
Staphylococcus aureus [28] = experiment: Antimicrobial activity against Staphylococcus aureus isolate OGA833 after 24 hrs by broth microdilution method; details: isolate OGA833, 24 h; method in brief: as §2
Staphylococcus aureus [29] = experiment: Antimicrobial activity against Staphylococcus aureus isolate PAV 5 after 24 hrs by broth microdilution method; details: isolate PAV 5, 24 h; method in brief: as §2
Staphylococcus aureus [30] = experiment: Antimicrobial activity against Staphylococcus aureus isolate RN1024 after 24 hrs by broth microdilution method; details: isolate RN1024, 24 h; method in brief: as §1
Staphylococcus aureus [31] = experiment: Antimicrobial activity against Staphylococcus aureus isolate RN1030 after 24 hrs by broth microdilution method; details: isolate RN1030, 24 h; method in brief: as §1
Staphylococcus aureus [32] = experiment: Antimicrobial activity against Staphylococcus aureus isolate 306 after 24 hrs by broth microdilution method; details: isolate 306, 24 h; method in brief: as §2
Staphylococcus aureus [33] = experiment: Antimicrobial activity against Staphylococcus aureus isolate 68/8684 after 24 hrs by broth microdilution method; details: isolate 68/8684, 24 h; method in brief: as §2
Staphylococcus aureus [34] = experiment: Antimicrobial activity against Staphylococcus aureus isolate 929003 after 24 hrs by broth microdilution method; details: isolate 929003, 24 h; method in brief: as §2
Staphylococcus aureus [35] = experiment: Antimicrobial activity against Staphylococcus aureus isolate 929035 after 24 hrs by broth microdilution method; details: isolate 929035, 24 h; method in brief: as §2
Staphylococcus aureus [36] = experiment: Antimicrobial activity against Staphylococcus aureus isolate 934324 after 24 hrs by broth microdilution method; details: isolate 934324, 24 h; method in brief: as §2
Staphylococcus aureus [37] = experiment: Antimicrobial activity against Staphylococcus aureus isolate 934334 after 24 hrs by broth microdilution method; details: isolate 934334, 24 h; method in brief: as §2
Staphylococcus aureus [38] = experiment: Antimicrobial activity against Staphylococcus aureus isolate 934335 after 24 hrs by broth microdilution method; details: isolate 934335, 24 h; method in brief: as §2
Staphylococcus aureus [39] = experiment: Antimicrobial activity against Staphylococcus aureus isolate 934387 after 24 hrs by broth microdilution method; details: isolate 934387, 24 h; method in brief: as §1
Staphylococcus aureus [40] = experiment: Antimicrobial activity against Staphylococcus aureus isolate NEQAS 4158 after 24 hrs by broth microdilution method; details: isolate NEQAS 4158, 24 h; method in brief: as §2
Staphylococcus aureus [41] = experiment: Antimicrobial activity against Staphylococcus aureus ATCC 33591 in septicemia mouse model administered intragastrically measured after 14 days; details: ATCC 33591, po, 336 h
Staphylococcus aureus [42] = experiment: Antimicrobial activity against Staphylococcus aureus ATCC 33591 in septicemia mouse model assessed as mortality of host at 20 mg/kg administered intragastrically measured after 14 days relative to control; details: ATCC 33591, po, 336 h, route intragastric
Method in brief: (§3)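 Septicemia model: outbred mice inoculated i.p. with a 90–100% lethal dose (5 × 10^6 CFU/mL) in 0.5 mL brain heart infusion broth with 5% mucin. Drug in 20% DMSO given intragastrically after infection at 5, 10 or 20 mg/kg, 0.1 mL. Six mice per dose; cumulative mortality over 14 days; ED50 derived.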

Staphylococcus aureus [43] = experiment: Antimicrobial activity against Staphylococcus aureus ATCC 33591 in septicemia mouse model assessed as mortality of host at 10 mg/kg administered intragastrically measured after 14 days relative to control; details: ATCC 33591, po, 336 h, route intragastric; method in brief: as §3
Staphylococcus aureus [44] = experiment: Antimicrobial activity against Staphylococcus aureus ATCC 33591 in septicemia mouse model assessed as mortality of host at 5 mg/kg administered intragastrically measured after 14 days relative to control; details: ATCC 33591, po, 336 h, route intragastric; method in brief: as §3
[45] = test system: Staphylococcus epidermidis; experiment: Antimicrobial activity against Staphylococcus epidermidis after 24 hrs by broth microdilution method; method in brief: as §2
Escherichia coli [46] = experiment: Antimicrobial activity against Escherichia coli isolate 1 after 24 hrs by broth microdilution method; details: isolate 1, 24 h; method in brief: as §2
Escherichia coli [47] = experiment: Antimicrobial activity against Escherichia coli isolate 2 after 24 hrs by broth microdilution method; details: isolate 2, 24 h; method in brief: as §2

CC1(C)S[C@@H]2[C@H](NC(=O)[C@H](N)c3ccc(O)cc3)C(=O)N2[C@H]1C(=O)O [AMOXICILLIN]
MIC (Staphylococcus aureus [1]): 0.125 µg/mL (≈ 0.342 µM)
MIC (Staphylococcus aureus [2]): 64 µg/mL (≈ 175 µM)
MIC (Enterococcus faecalis): 0.5 µg/mL (≈ 1.37 µM)
MIC (Enterococcus faecium): 16 µg/mL (≈ 43.8 µM)
MIC (Haemophilus influenzae [3]): 0.25 µg/mL (≈ 0.684 µM)
MIC (Haemophilus influenzae [4]): 32 µg/mL (≈ 87.6 µM)
MIC (Haemophilus influenzae [5]): 64 µg/mL (≈ 175 µM)
MIC (Moraxella catarrhalis): ≤ 0.06 µg/mL
MIC (Streptococcus pneumoniae [6]): ≤ 0.06 µg/mL
MIC (Streptococcus pneumoniae [7]): 2 µg/mL (≈ 5.47 µM)
MIC (Streptococcus pneumoniae [8]): ≤ 0.06 µg/mL
MIC (Escherichia coli [9]): 1 µg/mL (≈ 2.74 µM)
MIC (Streptococcus pyogenes [10]): ≤ 0.06 µg/mL
MIC (Streptococcus pyogenes [11]): ≤ 0.06 µg/mL
MIC (Staphylococcus aureus [12]): 1 µg/mL (≈ 2.74 µM)
MIC (Staphylococcus aureus [13]): 0.125 µg/mL (≈ 0.342 µM)
MIC (Staphylococcus aureus [14]): 0.25 µg/mL (≈ 0.684 µM)
MIC (Staphylococcus aureus [15]): 2 µg/mL (≈ 5.47 µM)
MIC (Staphylococcus aureus [16]): 0.5 µg/mL (≈ 1.37 µM)
MIC (Staphylococcus aureus [17]): 1 µg/mL (≈ 2.74 µM)
MIC (Staphylococcus aureus [18]): 2 µg/mL (≈ 5.47 µM)
MIC (Staphylococcus aureus [19]): 0.25 µg/mL (≈ 0.684 µM)
MIC (Staphylococcus aureus [20]): 0.125 µg/mL (≈ 0.342 µM)
MIC (Staphylococcus aureus [21]): > 16 µg/mL
MIC (Staphylococcus aureus [22]): 0.125 µg/mL (≈ 0.342 µM)
MIC (Staphylococcus aureus [23]): 0.125 µg/mL (≈ 0.342 µM)
MIC (Staphylococcus aureus [24]): > 16 µg/mL
MIC (Staphylococcus aureus [25]): > 16 µg/mL
MIC (Staphylococcus aureus [26]): > 16 µg/mL
MIC (Staphylococcus aureus [27]): > 16 µg/mL
MIC (Staphylococcus aureus [28]): > 16 µg/mL
MIC (Staphylococcus aureus [29]): > 16 µg/mL
MIC (Staphylococcus aureus [30]): > 16 µg/mL
MIC (Staphylococcus aureus [31]): > 16 µg/mL
MIC (Staphylococcus aureus [32]): > 16 µg/mL
MIC (Staphylococcus aureus [33]): > 16 µg/mL
MIC (Staphylococcus aureus [34]): > 16 µg/mL
MIC (Staphylococcus aureus [35]): > 16 µg/mL
MIC (Staphylococcus aureus [36]): > 16 µg/mL
MIC (Staphylococcus aureus [37]): > 16 µg/mL
MIC (Staphylococcus aureus [38]): > 16 µg/mL
MIC (Staphylococcus aureus [39]): > 16 µg/mL
MIC (Staphylococcus aureus [40]): > 16 µg/mL

CC(=O)NC[C@H]1CN(c2ccc(N3CCOCC3)c(F)c2)C(=O)O1 [LINEZOLID]
ED50 (Staphylococcus aureus [41]): 11.9 mg/kg
mortality at 20 mg/kg (Staphylococcus aureus [42]): 16%
mortality at 10 mg/kg (Staphylococcus aureus [43]): 66%
mortality at 5 mg/kg (Staphylococcus aureus [44]): 83%
MIC [45]: 0.5 µg/mL (≈ 1.48 µM)
MIC (Escherichia coli [46]): > 64 µg/mL
MIC (Escherichia coli [47]): > 64 µg/mL

— ChEMBL document CHEMBL3352487, “Synthesis, antibacterial activity, and biological evaluation of formyl hydroxyamino derivatives as novel potent peptide deformylase inhibitors against drug-resistant bacteria” (Eur J Med Chem, 2014)
